This passage reports IC50 and Ratio results from ChEMBL document CHEMBL1150273, “Aza-peptidyl Michael acceptors. A new class of potent and selective inhibitors of asparaginyl endopeptidases (legumains) from evolutionarily diverse pathogens” (J Med Chem, 2008).

The IC50 is the point on the concentration scale where inhibition reaches its midpoint. A higher IC50 goes with weaker potency.

A value given as a limit tells only on which side of the number the result lay.

The nature of assay [1]: Inhibition of Schistosoma mansoni AE expressed in Pichia pastoris after 20 mins. The procedure, abridged: (§1)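 Recombinant AE zymogens expressed in Pichia pastoris; SmAE and TvAE1 autoactivated in 0.5 M sodium acetate, 4 mM DTT, pH 4.5, 37 °C, 3 h to overnight; IrAE used without activation. Buffer 0.1 M citrate phosphate, 4 mM DTT, pH 6.8 (SmAE, TvAE1) or pH 5.5 (IrAE). Inhibitor 2.0–0.0002 µM final, 20 min preincubation at room temperature; 10 µM final Cbz-Ala-Ala-Asn-AMC, 20 min; IC50 from RFU/min vs concentration.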

Assay [2] in a line: Inhibition of Ixodes ricinus AE expressed in Pichia pastoris after 20 mins. The procedure, abridged:
as §1

Assay [3] in a line: Inhibition of Trichomonas vaginalis G3 AE1 expressed in Pichia pastoris after 20 mins. The procedure, abridged: as §1
Assay [4] concerns Schistosoma mansoni. As to the kind of experiment: Inhibition of Schistosoma mansoni AE assessed as ratio of pseudo-first-order inhibition rate constant to inhibitor concentration. The procedure, abridged:
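Autoactivated recombinant SmAE added to six inhibitor concentrations (0–1 µM final) in 0.1 M citrate phosphate, 2 mM DTT, pH 6.8 with 20 µM Cbz-Ala-Ala-Asn-AMC; progress followed every 2 s for 30 min at 25 °C (ex 355, em 460 nm); kobs/[I] by nonlinear regression, corrected for substrate by factor 1.33.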

Take `C[C@H](NC(=O)OCc1ccccc1)C(=O)N[C@@H](C)C(=O)NN(CC(N)=O)C(=O)/C=C/C(=O)NCc1ccccc1`: the IC50 in assay [1] was 1 µM; in assay [2] it was 0.2 µM; in assay [3] it was 0.01 µM.
Turning to `C[C@H](NC(=O)OCc1ccccc1)C(=O)N[C@@H](C)C(=O)NN(CC(N)=O)C(=O)/C=C/C(=O)N1CC=C(c2ccccc2)CC1`, the half-inhibitory concentration (IC50) in assay [1] stood at 0.75 µM; in assay [2] it was 0.085 µM; in assay [3], 0.01 µM.
Turning to `C[C@H](NC(=O)OCc1ccccc1)C(=O)N[C@@H](C)C(=O)NN(CC(N)=O)C(=O)/C=C/C(=O)N(Cc1ccco1)Cc1ccco1`, the IC50 in assay [1] is 0.9 µM; in assay [2] it was 15 µM; in assay [3], 5 µM.
In the case of `C[C@H](NC(=O)OCc1ccccc1)C(=O)N[C@@H](C)C(=O)NN(CC(N)=O)C(=O)/C=C/C(=O)N(Cc1ccccc1)Cc1ccc2ccccc2c1`, the IC50 is 0.07 µM in assay [1], 0.008 µM in assay [2] and 0.006 µM in assay [3]. Also, in assay [4], the Ratio came out at 6100 M⁻¹ s⁻¹.
With `C[C@H](NC(=O)OCc1ccccc1)C(=O)N[C@@H](C)C(=O)NN(CC(N)=O)C(=O)/C=C/C(=O)NCc1ccc(F)cc1`, the IC50 was determined as 0.8 µM in assay [1], 0.25 µM in assay [2] and 0.075 µM in assay [3].
For `COc1ccc(CN(Cc2ccccc2)C(=O)/C=C/C(=O)N(CC(N)=O)NC(=O)[C@H](C)NC(=O)[C@H](C)NC(=O)OCc2ccccc2)cc1`, in that order: 0.09 µM, 0.012 µM and 0.0023 µM.
For `CCCCN(CCCC)C(=O)/C=C/C(=O)N(CC(N)=O)NC(=O)[C@H](C)NC(=O)[C@H](C)NC(=O)OCc1ccccc1`, in that order: 0.55 µM, 0.1 µM and 1 µM.
`C[C@H](NC(=O)OCc1ccccc1)C(=O)N[C@@H](C)C(=O)NN(CC(N)=O)C(=O)/C=C/C(=O)N(C)CCc1ccccc1`: the IC50 in assay [1] was 0.6 µM; in assay [3] it was 0.05 µM.
For `C[C@H](NC(=O)OCc1ccccc1)C(=O)N[C@@H](C)C(=O)NN(CC(N)=O)C(=O)/C=C/C(=O)N1CCCCC1`, in that order: 1 µM and 0.5 µM.
Regarding `C[C@H](NC(=O)OCc1ccccc1)C(=O)N[C@@H](C)C(=O)NN(CC(N)=O)C(=O)/C=C/c1ccco1`, the IC50 in assay [1] was greater than 2 µM; in assay [2], 7.5 µM.
For `C[C@H](NC(=O)OCc1ccccc1)C(=O)N[C@@H](C)C(=O)NN(CC(N)=O)C(=O)/C=C/C(=O)N(Cc1ccccc1)Cc1ccc(F)cc1`, the IC50 was 0.06 µM in assay [1], 0.7 µM in assay [2] and less than 0.001 µM in assay [3].
In the case of `C[C@H](NC(=O)OCc1ccccc1)C(=O)N[C@@H](C)C(=O)NN(CC(N)=O)C(=O)/C=C/C(=O)N(Cc1ccccc1)Cc1cccc2ccccc12`, the IC50 in assay [1] is 0.062 µM; in assay [2] it was 0.006 µM; in assay [3] it was less than 0.001 µM. In addition, the Ratio in assay [4] is 6180 M⁻¹ s⁻¹.
For the compound `C[C@H](NC(=O)OCc1ccccc1)C(=O)N[C@@H](C)C(=O)NN(CC(N)=O)C(=O)/C=C/C(=O)N(C)C(Cc1ccccc1)C(=O)N(C)CCc1ccccc1` (some centres not stated), the IC50 is 0.75 µM in assay [1], 0.3 µM in assay [2] and 0.08 µM in assay [3].
The corresponding values for `C[C@H](NC(=O)OCc1ccccc1)C(=O)N[C@@H](C)C(=O)NN(CC(N)=O)C(=O)/C=C/C(=O)N(C)c1ccccc1` are 0.06 µM, 0.0018 µM and 0.005 µM.
For `C[C@H](NC(=O)OCc1ccccc1)C(=O)N[C@@H](C)C(=O)NN(CC(N)=O)C(=O)/C=C/C(=O)N1CCCc2ccccc21`, the IC50 in assay [1] was 0.07 µM; in assay [2], 0.004 µM; in assay [3], 0.0035 µM.
For `CCOC(=O)/C=C/C(=O)N(CC(N)=O)NC(=O)[C@H](C)NC(=O)[C@H](C)NC(=O)CCCC[C@@H]1SC[C@@H]2NC(=O)N[C@@H]21`, in that order: 0.01 µM, 0.0028 µM and less than 0.01 µM.
The corresponding values for `C[C@H](NC(=O)OCc1ccccc1)C(=O)N[C@@H](C)C(=O)NN(CC(N)=O)C(=O)/C=C/C(=O)N(Cc1ccccc1)c1ccccc1` are 0.07 µM, less than 0.001 µM and less than 0.001 µM.
Regarding `C[C@H](NC(=O)OCc1ccccc1)C(=O)N[C@@H](C)C(=O)NN(CC(N)=O)C(=O)/C=C/C(=O)Nc1ccccc1`, the IC50 in assay [1] worked out at 0.7 µM; in assay [2], 0.01 µM; in assay [3], 0.02 µM.
The corresponding values for `C[C@H](NC(=O)OCc1ccccc1)C(=O)N[C@@H](C)C(=O)NN(CC(N)=O)C(=O)/C=C/C(=O)N1CCc2ccccc2C1` are 0.2 µM, 0.025 µM and 0.01 µM.
For `C[C@H](NC(=O)OCc1ccccc1)C(=O)N[C@@H](C)C(=O)NN(CC(N)=O)C(=O)/C=C/C(=O)N1Cc2ccccc2C1`, in that order: 0.3 µM, 0.0045 µM and 0.02 µM.
For `C[C@H](NC(=O)OCc1ccccc1)C(=O)N[C@@H](C)C(=O)NN(CC(N)=O)C(=O)/C=C/c1cccnc1`, in that order: greater than 2 µM, 15 µM and 8 µM.
